In ChEMBL document CHEMBL1135939, “Studies on the synthesis and opioid agonistic activities of mitragynine-related indole alkaloids: discovery of opioid agonists structurally different from other opioid ligands” (J Med Chem, 2002):
Activity calls are given as the source filed them. The calls are words filed in the database; no cut-off is given here.

Tests used:
[1] = system: Delta-type opioid receptor; test: Relative affinity evaluated for Opioid receptor delta 1; settings: Cavia porcellus
Method in brief: (§1)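 From displacement Ki values in guinea pig brain membranes for μ ([3H]DAMGO), δ ([3H]DPDPE) and κ ([3H]U-69593) sites. Ka = 1/Ki. Relative affinity (%) = Ka for the subtype / (Kaμ + Kaδ + Kaκ).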

Cavia porcellus [2] = species: Cavia porcellus; test: activity evaluated by its ability to inhibit the electrically induced twitch contraction in guinea pig ileum, which is reversed by naloxone (300 nM) (P < 0.001); assay type: functional
Method in brief: (§2)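 Ileum from male Dunkin-Hartley guinea pigs (300–400 g) in bath at 37 °C bubbled with 95% O2/5% CO2. Tissue suitability checked with acetylcholine 3 μM. Transmural stimulation at 0.2 Hz, 0.3 ms, supramaximal voltage, isotonic recording. Cumulative concentration–response curves over 100 pM–30 μM. Twitch height measured before and after drug. Mean ± SEM from five to six animals.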

Cavia porcellus [3] = species: Cavia porcellus; test: % maximum inhibition is elicited when the response reaches plateau, calculated regarding electrically induced contraction in guinea pig ileum as 100%; assay type: functional; method in brief: as §2
Mu-type opioid receptor = Mu-type opioid receptor (Cavia porcellus, UniProt P97266); test: Binding affinity using guinea pig brain membrane preparations, towards Opioid receptor mu 1 using [3H]- DAMGO as radioligand
Method in brief: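 Guinea pig whole-brain (minus cerebellum) membranes in 50 mM Tris-HCl pH 7.4 with 1 nM radioligand. [3H]DPDPE incubated 2 h and [3H]DAMGO 1.5 h, both at 25 °C. Nonspecific binding defined with 1 μM naltrindole (DPDPE) or 1 μM DAMGO (DAMGO). GF/B filtration, scintillation counting. 6–9 inhibitor concentrations; Ki by Cheng–Prusoff, given as pKi. 3–5 curves, each in triplicate.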

Cavia porcellus [4] = species: Cavia porcellus; test: Relative potency expressed as the percentage of the pD2 value against that of morphine; assay type: functional
[5] = biological target: Mu-type opioid receptor (Cavia porcellus) (UniProt P97266); test: Relative affinity evaluated for Opioid receptor mu 1; method in brief: as §1
[6] = biological target: Kappa-type opioid receptor (Cavia porcellus, UniProt P41144); test: Binding affinity using guinea pig brain membrane preparations, towards Opioid receptor kappa 1 using [3H]- U-69,593 as radioligand
Cavia porcellus [7] = species: Cavia porcellus; test: Relative inhibitory activity expressed as the percentage of the maximum inhibition by the compound against that of morphine; assay type: functional
Cavia porcellus [8] = species: Cavia porcellus; test: activity evaluated by its ability to inhibit the electrically induced twitch contraction in guinea pig ileum, which is reversed by naloxone (300 nM)(P < 0.01); assay type: functional; method in brief: as §2
Cavia porcellus [9] = species: Cavia porcellus; test: % inhibition of twitch contraction in electrically stimulated guinea pig ileum preparation; assay type: functional; method in brief: as §2
Cavia porcellus [10] = species: Cavia porcellus; test: % maximum inhibition is elicited when the response reaches plateau, calculated regarding electrically induced contraction in guinea pig ileum as 100%(P < 0.001); assay type: functional; method in brief: as §2
Cavia porcellus [11] = species: Cavia porcellus; test: activity evaluated by its ability to inhibit the electrically induced twitch contraction in guinea pig ileum, which is reversed by naloxone (300 nM)(P < 0.001); assay type: functional; method in brief: as §2
Cavia porcellus [12] = species: Cavia porcellus; test: % maximum inhibition is elicited when the response reaches plateau, calculated regarding electrically induced contraction in guinea pig ileum as 100%; non specific; assay type: functional; method in brief: as §2
Cavia porcellus [13] = species: Cavia porcellus; test: Relative inhibitory activity expressed as the percentage of the maximum inhibition by the compound against that of morphine; non specific; assay type: functional
Cavia porcellus [14] = species: Cavia porcellus; test: Relative potency expressed as the percentage of the pD2 value against that of morphine; non specific; assay type: functional
Cavia porcellus [15] = species: Cavia porcellus; test: activity evaluated by its ability to inhibit the electrically induced twitch contraction in guinea pig ileum, which is reversed by naloxone (300 nM); non specific; assay type: functional; method in brief: as §2
Cavia porcellus [16] = species: Cavia porcellus; test: Effect of Corynantheidine (1 uM) on twitch contraction inhibited by Atropine (0.1 uM) in guinea pig; assay type: functional
Cavia porcellus [17] = species: Cavia porcellus; test: Effect of Corynantheidine (10 uM) on twitch contraction inhibited by morphine (1 uM) in guinea pig (P<0.001); assay type: functional
Cavia porcellus [18] = species: Cavia porcellus; test: Effect of Corynantheidine (1 uM) on twitch contraction inhibited by morphine (1 uM) in guinea pig (P<0.05); assay type: functional
Cavia porcellus [19] = species: Cavia porcellus; test: Effect of Corynantheidine (10 uM) on twitch contraction inhibited by Verapamil (3 uM) in guinea pig; assay type: functional
Cavia porcellus [20] = species: Cavia porcellus; test: % maximum inhibition is elicited when the response reaches plateau, calculated regarding electrically induced contraction in guinea pig ileum as 100% (P<0.001); assay type: functional; method in brief: as §2
Cavia porcellus [21] = species: Cavia porcellus; test: Effect of Corynantheidine (10 uM) on twitch contraction inhibited by Atropine (0.1 uM) in guinea pig; assay type: functional
Cavia porcellus [22] = species: Cavia porcellus; test: Effect of Corynantheidine (1 uM) on twitch contraction inhibited by Verapamil (3 uM) in guinea pig; assay type: functional
Cavia porcellus [23] = species: Cavia porcellus; test: % maximum inhibition is elicited when the response reaches plateau, calculated regarding electrically induced contraction in guinea pig ileum as 100%(P < 0.01); assay type: functional; method in brief: as §2
Cavia porcellus [24] = species: Cavia porcellus; test: % maximum inhibition is elicited when the response reaches plateau, calculated regarding electrically induced contraction in guinea pig ileum as 100% (P < 0.001); assay type: functional; method in brief: as §2
Cavia porcellus [25] = species: Cavia porcellus; test: activity evaluated by its ability to inhibit the electrically induced twitch contraction in guinea pig ileum, which is reversed by naloxone (300 nM); assay type: functional; method in brief: as §2
Cavia porcellus [26] = species: Cavia porcellus; test: % inhibition of twitch contraction at 3 uM in electrically stimulated guinea pig ileum preparation by; assay type: functional; method in brief: as §2
Cavia porcellus [27] = species: Cavia porcellus; test: % maximum inhibition is elicited when the response reaches plateau, calculated regarding electrically induced contraction in guinea pig ileum as 100%; no effect; assay type: functional; method in brief: as §2
Cavia porcellus [28] = species: Cavia porcellus; test: Relative potency expressed as the percentage of the pD2 value against that of morphine; no effect; assay type: functional
Cavia porcellus [29] = species: Cavia porcellus; test: Relative inhibitory activity expressed as the percentage of the maximum inhibition by the compound against that of morphine; no effect; assay type: functional
Cavia porcellus [30] = species: Cavia porcellus; test: activity evaluated by its ability to inhibit the electrically induced twitch contraction in guinea pig ileum, which is reversed by naloxone (300 nM); no effect; assay type: functional; method in brief: as §2
Cavia porcellus [31] = species: Cavia porcellus; test: % inhibition of twitch contraction at 0.1 uM in electrically stimulated guinea pig ileum preparation; assay type: functional; method in brief: as §2

Mu-type opioid receptor (Cavia porcellus), sequence (P97266 whole entry): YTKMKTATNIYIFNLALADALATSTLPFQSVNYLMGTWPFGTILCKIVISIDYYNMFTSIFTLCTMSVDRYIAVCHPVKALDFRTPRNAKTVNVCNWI
Mu-type opioid receptor, sequence (P97266 whole entry): as above
Kappa-type opioid receptor, sequence (P41144 whole entry): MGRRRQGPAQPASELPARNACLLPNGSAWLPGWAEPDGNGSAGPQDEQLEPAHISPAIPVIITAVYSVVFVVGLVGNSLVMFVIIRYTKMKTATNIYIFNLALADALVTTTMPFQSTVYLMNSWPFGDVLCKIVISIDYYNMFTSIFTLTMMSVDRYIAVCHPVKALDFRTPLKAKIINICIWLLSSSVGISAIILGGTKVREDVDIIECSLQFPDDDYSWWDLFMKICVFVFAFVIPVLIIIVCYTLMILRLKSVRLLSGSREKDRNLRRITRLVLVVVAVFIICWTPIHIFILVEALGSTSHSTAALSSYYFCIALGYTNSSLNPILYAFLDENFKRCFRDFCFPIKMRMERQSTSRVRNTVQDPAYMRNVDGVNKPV

CC[C@@H]1CN2CC[C@]3(Nc4cccc(OC)c4C3=O)[C@@H]2C[C@@H]1/C(=C\OC)C(=O)OC
Relative affinity [1]: 2.8% | pD2 (Cavia porcellus [2]): 8.71 | Inhibition (Cavia porcellus [3]): 83.5% | Ki (Mu-type opioid receptor): 0.0871 nM | Relative potency (Cavia porcellus [4]): 3467% | Relative affinity [5]: 97.1% | Ki [6]: 79.4 nM | Inhibition (Cavia porcellus [7]): 96%

CC[C@@H]1CN2CCc3c([nH]c4cccc(OC)c34)[C@@H]2C[C@@H]1/C(=C\OC)C(=O)OC
Relative affinity [1]: 10.7% | Inhibition (Cavia porcellus [3]): 83.1% | Ki (Mu-type opioid receptor): 7.24 nM | Relative potency (Cavia porcellus [4]): 26% | Relative affinity [5]: 88.7% | Ki [6]: 1100 nM | pD2 (Cavia porcellus [8]): 6.59 | Inhibition (Cavia porcellus [7]): 95%

CN1CC[C@]23c4c5ccc(O)c4O[C@H]2[C@@H](O)C=C[C@H]3[C@H]1C5 [MORPHINE]
Inhibition (Cavia porcellus [3]): 87.2% | Inhibition (Cavia porcellus [7]): 100% | Contraction (Cavia porcellus [9]): 27.4%

CCO[C@]12CCN3C[C@@H](CC)[C@@H](/C(=C\OC)C(=O)OC)C[C@H]3C1=Nc1cccc(OC)c12
Relative potency (Cavia porcellus [4]): 1% | Inhibition (Cavia porcellus [10]): 22.9% | pD2 (Cavia porcellus [11]): 5.29 | Inhibition (Cavia porcellus [7]): 26%

CC[C@@H]1CN2CCc3c([nH]c4cccc(OC)c34)[C@H]2C[C@@H]1/C(=C/OC)C(=O)OC
Inhibition (Cavia porcellus [3]): 85.9% | Relative potency (Cavia porcellus [4]): 2% | pD2 (Cavia porcellus [11]): 5.4 | Inhibition (Cavia porcellus [7]): 101%

CC[C@@H]1CN2CCc3c([nH]c4cccc(OC(C)C)c34)[C@@H]2C[C@@H]1/C(=C\OC)C(=O)OC
NS (Cavia porcellus [12]): non specific | NS (Cavia porcellus [13]): non specific | NS (Cavia porcellus [14]): non specific | NS (Cavia porcellus [15]): non specific

CC[C@@H]1CN2CC[C@@]3(O)C(=Nc4cccc(OC)c43)[C@@H]2C[C@@H]1/C(=C\OC)C(=O)OC
Relative affinity [1]: 6.6% | pD2 (Cavia porcellus [2]): 8.2 | Inhibition (Cavia porcellus [3]): 86.3% | Ki (Mu-type opioid receptor): 13.5 nM | Relative potency (Cavia porcellus [4]): 1071% | Relative affinity [5]: 83.3% | Ki [6]: 123 nM | Inhibition (Cavia porcellus [7]): 99%

CC[C@@H]1CN2CCc3c([nH]c4ccccc34)[C@@H]2C[C@@H]1/C(=C\OC)C(=O)OC [CORYNANRHEIDINE]
Relative affinity [1]: 1% | Ki (Mu-type opioid receptor): 72.4 nM | Contraction (Cavia porcellus [16]): 5.7% | Contraction (Cavia porcellus [17]): 109.2% | Relative affinity [5]: 95.8% | Contraction (Cavia porcellus [18]): 43% | Contraction (Cavia porcellus [19]): 13.2% | Ki [6]: 2570 nM | Inhibition (Cavia porcellus [20]): -18.1% | Contraction (Cavia porcellus [21]): 6.3% | Inhibition (Cavia porcellus [7]): -21% | Contraction (Cavia porcellus [22]): 7%

CCOc1cccc2[nH]c3c(c12)CCN1C[C@@H](CC)[C@@H](/C(=C\OC)C(=O)OC)C[C@@H]31
NS (Cavia porcellus [12]): non specific | NS (Cavia porcellus [13]): non specific | NS (Cavia porcellus [14]): non specific | NS (Cavia porcellus [15]): non specific

CC[C@@H]1CN2CC[C@@]3(OC)C(=Nc4cccc(OC)c43)[C@@H]2C[C@@H]1/C(=C\OC)C(=O)OC
Relative potency (Cavia porcellus [4]): 19% | Inhibition (Cavia porcellus [23]): 60.9% | pD2 (Cavia porcellus [11]): 6.45 | Inhibition (Cavia porcellus [7]): 70%

CC[C@@H]1CN2CCc3c([nH]c4cccc(OC(C)=O)c34)[C@@H]2C[C@@H]1/C(=C\OC)C(=O)OC
Relative potency (Cavia porcellus [4]): 2% | Inhibition (Cavia porcellus [7]): 38% | Inhibition (Cavia porcellus [24]): 33.2% | pD2 (Cavia porcellus [25]): 5.39

COc1ccc(CCN(C)CCCC(C#N)(c2ccc(OC)c(OC)c2)C(C)C)cc1OC (stereo unspecified)
Contraction (Cavia porcellus [26]): 6.8%

CC[C@@H]1CN2CC3=C(O)C4C(OC)=CC=CC4N=C3[C@@H]2C[C@@H]1/C(=C\OC)C(=O)OC (stereo partly specified)
Inhibition (Cavia porcellus [3]): 74.1% | Relative potency (Cavia porcellus [4]): 34% | pD2 (Cavia porcellus [11]): 6.7 | Inhibition (Cavia porcellus [7]): 85%

CC[C@@H]1CN2CCc3c([nH]c4cccc(O)c34)[C@@H]2C[C@@H]1/C(=C\OC)C(=O)OC
Relative affinity [1]: < 0.1% | Ki (Mu-type opioid receptor): 12 nM | Relative potency (Cavia porcellus [4]): 41% | Relative affinity [5]: 99.6% | Ki [6]: 2950 nM | Inhibition (Cavia porcellus [7]): 57% | Inhibition (Cavia porcellus [24]): 49.4% | pD2 (Cavia porcellus [25]): 6.78

CC[C@@H]1C[N+]2([O-])CCc3c([nH]c4cccc(OC)c34)[C@@H]2C[C@@H]1/C(=C\OC)C(=O)OC (stereo partly specified)
Inhibition (Cavia porcellus [3]): -123.5%

CC[C@@H]1CN2CC[C@@]3(OC(C)=O)C(=Nc4cccc(OC)c43)[C@@H]2C[C@@H]1/C(=C\OC)C(=O)OC
Relative potency (Cavia porcellus [4]): 21% | pD2 (Cavia porcellus [8]): 6.5 | Inhibition (Cavia porcellus [7]): 15% | Inhibition (Cavia porcellus [24]): 13.4%

CC[C@@H]1CN2CCc3c([nH]c4cccc(OCOC)c34)[C@@H]2C[C@@H]1/C(=C\OC)C(=O)OC
NE (Cavia porcellus [27]): inactive | NE (Cavia porcellus [28]): inactive | NE (Cavia porcellus [29]): inactive | NE (Cavia porcellus [30]): inactive

CN1[C@@H]2CC[C@H]1C[C@@H](OC(=O)C(CO)c1ccccc1)C2 (stereo partly specified) [ATROPINE]
Contraction (Cavia porcellus [31]): 3.9%
